ChEMBL document CHEMBL1140247, “The identification, synthesis, protein crystal structure and in vitro biochemical evaluation of a new 3,4-diarylpyrazole class of Hsp90 inhibitors” (Bioorg Med Chem Lett, 2005)
Values joined by “and” are separate entries in the source; they are usually repeats but may differ in a detail not shown here. Identical values can stand only once.

Tests used:
Assay type in all cases: functional
[1] = target: ATP-dependent molecular chaperone HSP82 (Saccharomyces cerevisiae S288c) (UniProt P02829); experiment: Inhibition of yeast Hsp90 ATPase activity at 40 uM
[2] = tested on: HCT-116; experiment: Inhibition of HCT116 human colon cancer cell proliferation
Summary of the method: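 HCT116 colon cancer cells; growth inhibition measured by sulforhodamine B (SRB) assay; GI50 derived.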

[3] = target: ATP-dependent molecular chaperone HSP82 (Saccharomyces cerevisiae S288c, UniProt P02829); experiment: Inhibition of yeast Hsp90 ATPase activity
Summary of the method: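 Yeast Hsp90 ATPase activity assay. Original conditions were 1 mM ATP substrate, incubated 3 h at 37 °C. Later optimised conditions used lower ATP and enzyme concentrations, with overnight incubation at 37 °C. IC50 values derived.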

Sequence of ATP-dependent molecular chaperone HSP82 (P02829 whole entry): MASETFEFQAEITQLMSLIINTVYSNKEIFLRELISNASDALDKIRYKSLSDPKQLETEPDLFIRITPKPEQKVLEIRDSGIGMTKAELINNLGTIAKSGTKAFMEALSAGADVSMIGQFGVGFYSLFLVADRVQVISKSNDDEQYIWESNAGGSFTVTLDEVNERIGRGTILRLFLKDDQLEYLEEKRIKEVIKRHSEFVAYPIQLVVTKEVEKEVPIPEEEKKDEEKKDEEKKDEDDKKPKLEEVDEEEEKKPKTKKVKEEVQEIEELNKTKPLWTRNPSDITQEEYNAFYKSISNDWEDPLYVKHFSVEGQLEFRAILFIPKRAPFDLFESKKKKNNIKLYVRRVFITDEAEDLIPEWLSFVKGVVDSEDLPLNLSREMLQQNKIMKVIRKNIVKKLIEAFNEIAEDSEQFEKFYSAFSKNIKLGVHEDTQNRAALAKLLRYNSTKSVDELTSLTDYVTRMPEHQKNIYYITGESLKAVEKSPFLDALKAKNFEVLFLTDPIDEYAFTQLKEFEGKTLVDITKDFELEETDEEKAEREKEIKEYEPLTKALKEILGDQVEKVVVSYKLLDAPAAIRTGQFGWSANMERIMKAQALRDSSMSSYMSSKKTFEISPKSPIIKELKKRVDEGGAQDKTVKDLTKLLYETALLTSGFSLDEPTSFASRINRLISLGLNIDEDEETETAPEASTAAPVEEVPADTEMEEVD
Sequence of ATP-dependent molecular chaperone HSP82 (Saccharomyces cerevisiae S288c) (P02829 whole entry, looked up): as the sequence (P02829 whole entry) above

SMILES	inhibition [1] [%]	GI50 [2] [µM]	IC50 [3]
Cc1n[nH]c(-c2ccc(O)cc2O)c1-c1ccc2c(c1)OCCO2	26	–	–
Cc1n[nH]c(-c2ccc(O)c(Cl)c2)c1-c1ccc2c(c1)OCCO2	–	–	> 100 µM
CCCc1cc(-c2[nH]nc(C)c2-c2ccc3c(c2)OCCO3)c(O)cc1O	25	–	46.1 µM
CC(C)c1cc(-c2[nH]ncc2-c2nc3ccccc3s2)c(O)cc1O	15	–	–
CCC(C)c1cc(-c2[nH]ncc2-c2ccc3c(c2)OCCO3)c(O)cc1OC (stereo not given)	0	–	–
COc1ccc(-c2[nH]nc(C)c2-c2ccc3c(c2)OCCCO3)c(O)c1	25	–	–
CCc1cc(-c2n[nH]c(C)c2-c2ccc3c(c2)OCCO3)c(O)cc1O	–	–	8.9 µM and 7.1 µM
C=CCNC1=C2CC(C)C[C@H](OC)C(O)C(C)/C=C(\C)[C@H](OC(N)=O)[C@@H](OC)/C=C\C=C(/C)C(=O)NC(=CC1=O)C2=O (single isomer, unassigned) [TANESPIMYCIN]	80	0.021	–
CCc1cc(-c2[nH]nc(C)c2-c2ccc3c(c2)OCCO3)c(O)cc1O	79	4.1	–
CCC(C)c1cc(-c2[nH]ncc2-c2ccc3c(c2)OCO3)c(O)cc1O (stereo not given)	64	–	–
CCC(C)c1cc(-c2[nH]ncc2-c2ccccc2)c(O)cc1OC (stereo not given)	10	–	–
Cc1n[nH]c(-c2ccc(O)cc2O)c1Oc1ccc(F)cc1	0	–	–
Cc1[nH]nc(-c2cc(Cl)ccc2O)c1-c1ccc2c(c1)OCCO2	–	–	25.5 µM
COC1=C2CC(C)C[C@H](OC)C(O)C(C)/C=C(\C)[C@H](OC(N)=O)[C@@H](OC)/C=C\C=C(/C)C(=O)NC(=CC1=O)C2=O (single isomer, unassigned) [GELDANAMYCIN]	90	0.067	–

Further lines, results first:

inhibition [1] [%]	GI50 [2] [µM]	IC50 [3]	SMILES
–	11	1.55 µM	Oc1cc(O)c(-c2n[nH]cc2-c2ccc(-c3ccc(F)cc3)cc2)cc1Cl
–	3.6	< 1 µM	Cc1n[nH]c(-c2cc(Cl)c(O)cc2O)c1-c1ccc(OCCCC#N)cc1
–	6.4	1.65 µM	Cc1n[nH]c(-c2cc(Cl)c(O)cc2O)c1-c1ccccc1
–	30	2.4 µM	N#CCCCOc1cccc(-c2cn[nH]c2-c2cc(Cl)c(O)cc2O)c1
–	23	1.6 µM	Oc1cc(O)c(-c2n[nH]cc2-c2ccc3c(c2)OCCO3)cc1Cl
20	–	–	COc1cc(O)c(-c2[nH]ncc2-c2ccc3c(c2)OCO3)cc1C(C)C
–	–	22.3 µM	CCC(C)c1cc(-c2n[nH]cc2-c2ccc3c(c2)OCO3)c(O)cc1O (stereo not given)
–	–	> 100 µM	COc1ccc(-c2cn(C)nc2-c2cc(Cl)c(O)cc2O)cc1OC
–	4	< 1 µM	Cc1[nH]nc(-c2cc(Cl)c(O)cc2O)c1-c1ccc2c(c1)OCCO2
–	6.8	< 1 µM	N#CCCCOc1ccc(-c2cn[nH]c2-c2cc(Cl)c(O)cc2O)cc1
–	13	2.4 µM	COc1ccc(-c2c[nH]nc2-c2cc(Cl)c(O)cc2O)cc1OC
13	–	–	COc1ccc(-c2c[nH]nc2-c2cc(C(C)C)c(OC)cc2O)cc1
–	31	12.8 µM	N#CCCCOc1ccccc1-c1cn[nH]c1-c1cc(Cl)c(O)cc1O
